In ChEMBL document CHEMBL3286317, “Synthesis and biological evaluation of a unique heparin mimetic hexasaccharide for structure-activity relationship studies” (J Med Chem, 2014):
The source made the active and inactive calls. No cut-off for these calls is given here.

Experiments:
[1] = target: T1, Vascular endothelial growth factor A, long form (Homo sapiens, UniProt P15692); assay: Binding affinity to human recombinant VEGF165 by surface plasmon resonance assay
T1 sequence (P15692 whole entry): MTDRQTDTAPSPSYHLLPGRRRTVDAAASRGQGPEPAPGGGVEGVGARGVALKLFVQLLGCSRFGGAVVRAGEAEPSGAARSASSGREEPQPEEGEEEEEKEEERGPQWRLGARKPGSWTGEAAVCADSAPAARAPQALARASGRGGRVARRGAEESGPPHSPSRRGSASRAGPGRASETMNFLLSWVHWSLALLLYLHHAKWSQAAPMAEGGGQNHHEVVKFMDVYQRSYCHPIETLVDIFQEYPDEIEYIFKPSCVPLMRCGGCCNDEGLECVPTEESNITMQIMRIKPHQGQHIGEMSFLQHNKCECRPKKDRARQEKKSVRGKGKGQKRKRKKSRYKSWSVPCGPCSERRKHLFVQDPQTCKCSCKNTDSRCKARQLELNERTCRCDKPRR
In short: (§1)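 Biotinylated low-molecular-weight heparin was captured on a neutravidin surface. Protein at varying concentrations was mixed with a hexasaccharide dilution series and injected. Free protein was read from a quadratic slope-vs-concentration standard curve. KD = [P_free][H_total]/[P_bound], averaged over three hexasaccharide concentrations.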

[2] = target: T2, Fibroblast growth factor 2 (Homo sapiens, UniProt P09038); assay: Binding affinity to human recombinant FGF2 by surface plasmon resonance assay; in short: as §1
C-X-C motif chemokine 2 = target: T3, C-X-C motif chemokine 2 (Homo sapiens, UniProt P19875); assay: Binding affinity to human recombinant CXCL2 by surface plasmon resonance assay; in short: as §1
T3 sequence (P19875 whole entry): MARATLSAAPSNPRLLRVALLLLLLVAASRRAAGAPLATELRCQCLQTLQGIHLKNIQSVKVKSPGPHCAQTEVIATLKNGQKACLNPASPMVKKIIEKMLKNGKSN

Sonic hedgehog protein = Sonic hedgehog protein (Homo sapiens, UniProt Q15465); assay: Binding affinity to human recombinant Shh by surface plasmon resonance assay; in short: as §1
[3] = target: Bone morphogenetic protein 6 (Homo sapiens, UniProt P22004); assay: Binding affinity to human recombinant BMP6 by surface plasmon resonance assay; in short: as §1
[4] = target: T4, Bone morphogenetic protein 4 (Homo sapiens, UniProt P12644); assay: Binding affinity to human recombinant BMP4 by surface plasmon resonance assay; in short: as §1
T4 sequence (P12644 whole entry): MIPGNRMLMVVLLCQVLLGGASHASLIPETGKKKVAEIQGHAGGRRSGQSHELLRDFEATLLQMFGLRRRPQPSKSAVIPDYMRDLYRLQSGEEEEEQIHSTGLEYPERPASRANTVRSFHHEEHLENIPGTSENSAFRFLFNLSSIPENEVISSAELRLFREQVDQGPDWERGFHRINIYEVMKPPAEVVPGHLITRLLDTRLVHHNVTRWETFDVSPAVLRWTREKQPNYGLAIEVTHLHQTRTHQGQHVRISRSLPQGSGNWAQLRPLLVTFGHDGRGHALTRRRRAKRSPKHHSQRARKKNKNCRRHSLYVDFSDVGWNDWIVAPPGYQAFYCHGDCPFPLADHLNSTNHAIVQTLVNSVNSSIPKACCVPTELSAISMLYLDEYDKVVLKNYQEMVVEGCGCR

[5] = target: T5, Bone morphogenetic protein 2 (Homo sapiens, UniProt P12643); assay: Binding affinity to human recombinant BMP2 by surface plasmon resonance assay; in short: as §1
T5 sequence (P12643 whole entry): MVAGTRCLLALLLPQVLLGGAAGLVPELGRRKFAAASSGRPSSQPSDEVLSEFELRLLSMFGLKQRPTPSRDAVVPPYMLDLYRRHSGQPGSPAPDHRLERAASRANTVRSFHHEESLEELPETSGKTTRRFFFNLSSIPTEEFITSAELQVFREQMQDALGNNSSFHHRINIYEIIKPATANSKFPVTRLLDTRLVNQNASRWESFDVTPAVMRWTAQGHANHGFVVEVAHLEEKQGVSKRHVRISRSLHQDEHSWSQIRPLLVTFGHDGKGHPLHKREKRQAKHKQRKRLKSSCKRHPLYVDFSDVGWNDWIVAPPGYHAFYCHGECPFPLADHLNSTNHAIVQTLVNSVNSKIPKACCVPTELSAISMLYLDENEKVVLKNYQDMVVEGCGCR

[6] = target: T2, Fibroblast growth factor 2; assay: Binding affinity to human recombinant FGF2 at 780 uM by STD-NMR analysis

Sequence of Sonic hedgehog protein (Q15465 24-197 limits assumed): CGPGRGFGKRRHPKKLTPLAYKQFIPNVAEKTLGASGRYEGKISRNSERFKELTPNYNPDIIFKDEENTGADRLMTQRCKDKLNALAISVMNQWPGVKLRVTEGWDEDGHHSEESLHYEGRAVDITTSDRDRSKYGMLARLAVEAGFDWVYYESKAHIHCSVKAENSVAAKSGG
Sequence of Bone morphogenetic protein 6 (P22004 375-513 limits assumed): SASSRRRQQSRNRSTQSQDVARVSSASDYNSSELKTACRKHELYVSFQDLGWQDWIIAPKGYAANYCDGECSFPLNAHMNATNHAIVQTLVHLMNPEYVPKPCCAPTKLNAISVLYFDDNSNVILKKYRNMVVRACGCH
T2 sequence (P09038 143-288 limits assumed): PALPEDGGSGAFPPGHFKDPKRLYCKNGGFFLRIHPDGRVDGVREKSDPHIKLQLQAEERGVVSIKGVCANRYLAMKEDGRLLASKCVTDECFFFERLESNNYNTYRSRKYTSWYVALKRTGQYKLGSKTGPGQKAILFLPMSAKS

CCCCCO[C@H]1O[C@H](COS(=O)(=O)O)[C@@H](O[C@@H]2O[C@@H](C(=O)O)[C@@H](O[C@H]3O[C@H](COS(=O)(=O)O)[C@@H](O[C@@H]4O[C@@H](C(=O)O)[C@@H](O[C@H]5O[C@H](COS(=O)(=O)O)[C@@H](O[C@@H]6O[C@@H](C(=O)O)[C@@H](O)[C@H](O)[C@H]6OS(=O)(=O)O)[C@H](O)[C@H]5NC(C)=O)[C@H](O)[C@H]4OS(=O)(=O)O)[C@H](O)[C@H]3NS(=O)(=O)O)[C@H](O)[C@H]2O)[C@H](O)[C@H]1NC(C)=O gave a Kd [1] of 14 µM, a Kd [2] of 25000 µM and a Kd (C-X-C motif chemokine 2) of 250000 µM. For the same compound, the Kd (Sonic hedgehog protein) was 23 µM, the Kd [3] was 9 µM and the Kd [4] was 250000 µM. The Kd [5] was 34 µM and the Activity [6] was “Active”.

Compound NCCCCCO[C@H]1O[C@H](CO)[C@@H](O[C@@H]2O[C@@H](C(=O)O)[C@@H](O[C@H]3O[C@H](CO)[C@@H](O[C@@H]4O[C@@H](C(=O)O)[C@@H](O[C@H]5O[C@H](CO)[C@@H](O[C@@H]6O[C@@H](C(=O)O)[C@@H](O)[C@H](O)[C@H]6OS(=O)(=O)O)[C@H](O)[C@H]5NS(=O)(=O)O)[C@H](O)[C@H]4OS(=O)(=O)O)[C@H](O)[C@H]3NS(=O)(=O)O)[C@H](O)[C@H]2OS(=O)(=O)O)[C@H](O)[C@H]1NS(=O)(=O)O has a Kd [1] of 86 µM, a Kd [2] of 1 µM and a Kd (C-X-C motif chemokine 2) of 250000 µM. For the same compound, the Kd (Sonic hedgehog protein) was 122 µM, the Kd [3] was 250000 µM and the Kd [4] was 250000 µM. For the same compound, the Kd [5] was 46 µM and the Activity [6] was “Active”.

For CCCCCO[C@H]1O[C@H](COS(=O)(=O)O)[C@@H](O[C@@H]2O[C@@H](C(=O)O)[C@@H](O[C@H]3O[C@H](COS(=O)(=O)O)[C@@H](O[C@@H]4O[C@@H](C(=O)O)[C@@H](O[C@H]5O[C@H](COS(=O)(=O)O)[C@@H](O[C@@H]6O[C@@H](C(=O)O)[C@@H](O)[C@H](O)[C@H]6OS(=O)(=O)O)[C@H](O)[C@H]5NC(C)=O)[C@H](O)[C@H]4OS(=O)(=O)O)[C@H](O)[C@H]3NC(C)=O)[C@H](O)[C@H]2OS(=O)(=O)O)[C@H](O)[C@H]1NC(C)=O, the Kd [1] was 66 µM, the Kd [2] was 25000 µM and the Kd (C-X-C motif chemokine 2) was 250000 µM. It also gave a Kd (Sonic hedgehog protein) of 27 µM, a Kd [3] of 250000 µM and a Kd [4] of 250000 µM. The Kd [5] was 24 µM and the Activity [6] was “Active”.
